Measurements as given in ChEMBL document CHEMBL5724801, “EUbOPEN Chemogenomics Library - Multiplex” (2024).
Where “and” joins values, the source holds several entries; their conditions need not be identical. Identical values can stand only once.

System: HEK-293T
Assay: Multiplex assay against HEK293T
Format: toxicity, cell-based
Conditions: human
How it was run: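 Phenotypes for tubulin, mitochondrial mass and membrane permeability are expressed as per cents of healthy-nucleus cells. Cells were stained live at seeding with Hoechst33342, BioTracker Green Microtubule Cytoskeleton Dye, MitoTracker Red and Annexin V Alexa Fluor 680, then imaged after compound addition on a CQ1 microscope at 37°C and 5% CO2. Machine-learning gating in CellPathfinder separated Hoechst high-intensity objects from normal cells, divided normal cells by nuclear state (healthy, pyknosed, fragmented) and divided pyknosed cells into mitotic or apoptotic.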

[1] = 12 h, 1 µM, compound concentration 1 uM
[2] = 12 h, 10 µM, compound concentration 10 uM
[3] = 24 h, 1 µM, compound concentration 1 uM
[4] = 24 h, 10 µM, compound concentration 10 uM
[5] = 48 h, 1 µM, compound concentration 1 uM
[6] = 48 h, 10 µM, compound concentration 10 uM

With `Cc1cc(Nc2ncc(Cl)c(Nc3ccccc3S(=O)(=O)C(C)C)n2)c(OC(C)C)cc1C1CCNCC1` [CERITINIB] the “Population Apoptotic (%)” value [1] was 15.93% and 15.13%, the “Population Fragmented Nuclei (%)” value [1] was 1.92% and 4.62% and the “Population Hoechst High Intensity Objects (%)” value [1] was 1.88% and 0.76%. The “Population Membrane Permeable-Phenotype (%)” value [1] was 1.35% and 0%, the “Population Mitochondria Different-Phenotype (%)” value [1] was 32.43% and 80% and the “Population Mitotic Cells (%)” value [1] was 84.07% and 84.87%. For the same molecule, the “Population Normal (%)” value [1] was 98.12% and 99.24%, the “Population Pyknosed Nuclei (%)” value [1] was 69.73% and 91.54% and the “Population Tubulin-Different-Phenotype (%)” value [1] was 50% and 80%. The “Total Cell Count” value [1] was 266 and 131, the “Population Apoptotic (%)” value [2] was 30.99% and 76.42% and the “Population Fragmented Nuclei (%)” value [2] was 1.54% and 6.06%. The “Population Healthy Nuclei (%)” value [2] was 2.15% and 0.76%, the “Population Hoechst High Intensity Objects (%)” value [2] was 1.22% and 0% and the “Population Membrane Permeable-Phenotype (%)” value [2] was 0%. The “Population Mitotic Cells (%)” value [2] was 69.01% and 23.58%, the “Population Normal (%)” value [2] was 98.78% and 100% and the “Population Pyknosed Nuclei (%)” value [2] was 96.31% and 93.18%. For the same molecule, the “Total Cell Count” value [2] was 329 and 132, the “Population Apoptotic (%)” value [3] was 45.74% and 45.87% and the “Population Fragmented Nuclei (%)” value [3] was 2.55% and 3.68%. For the same molecule, the “Population Hoechst High Intensity Objects (%)” value [3] was 0% and 0.73%, the “Population Membrane Permeable-Phenotype (%)” value [3] was 0% and the “Population Mitochondria Different-Phenotype (%)” value [3] was 64.49% and 77.27%. For the same molecule, the “Population Mitotic Cells (%)” value [3] was 54.26% and 54.13%, the “Population Normal (%)” value [3] was 100% and 99.27% and the “Population Pyknosed Nuclei (%)” value [3] was 47.08% and 80.15%. For the same molecule, the “Population Tubulin-Different-Phenotype (%)” value [3] was 71.01% and 54.55%, the “Total Cell Count” value [3] was 274 and 137 and the “Population Apoptotic (%)” value [4] was 64.24% and 88.24%. For the same molecule, the “Population Fragmented Nuclei (%)” value [4] was 1.89% and 7.03%, the “Population Healthy Nuclei (%)” value [4] was 2.84% and 0% and the “Population Hoechst High Intensity Objects (%)” value [4] was 0%. The “Population Membrane Permeable-Phenotype (%)” value [4] was 0%, the “Population Mitochondria Different-Phenotype (%)” value [4] was 88.89% and the “Population Normal (%)” value [4] was 100%. For the same molecule, the “Population Pyknosed Nuclei (%)” value [4] was 95.27% and 92.97%, the “Population Tubulin-Different-Phenotype (%)” value [4] was 100% and the “Total Cell Count” value [4] was 317 and 128. For the same molecule, the “Population Apoptotic (%)” value [5] was 27.27% and 48.81%, the “Population Fragmented Nuclei (%)” value [5] was 2.27% and 3.2% and the “Population Healthy Nuclei (%)” value [5] was 75% and 29.6%. The “Population Hoechst High Intensity Objects (%)” value [5] was 0.21% and 1.57%, the “Population Membrane Permeable-Phenotype (%)” value [5] was 1.38% and 2.7% and the “Population Mitochondria Different-Phenotype (%)” value [5] was 68.6% and 81.08%. For the same molecule, the “Population Mitotic Cells (%)” value [5] was 72.73% and 51.19%, the “Population Normal (%)” value [5] was 99.79% and 98.43% and the “Population Pyknosed Nuclei (%)” value [5] was 22.73% and 67.2%. For the same molecule, the “Population Apoptotic (%)” value [6] was 62.54% and 87.16%, the “Population Fragmented Nuclei (%)” value [6] was 1.6% and 9.02% and the “Population Healthy Nuclei (%)” value [6] was 7.99% and 9.02%. The “Population Hoechst High Intensity Objects (%)” value [6] was 0%, the “Population Membrane Permeable-Phenotype (%)” value [6] was 0% and 8.33% and the “Population Mitochondria Different-Phenotype (%)” value [6] was 92% and 91.67%. The “Population Mitotic Cells (%)” value [6] was 37.46% and 12.84%, the “Population Normal (%)” value [6] was 100% and the “Population Pyknosed Nuclei (%)” value [6] was 90.42% and 81.95%. For the same molecule, the “Population Tubulin-Different-Phenotype (%)” value [6] was 52% and 91.67% and the “Total Cell Count” value [6] was 313 and 133.

With `CN1C[C@H](C(=O)N[C@]2(C)O[C@@]3(O)[C@@H]4CCCN4C(=O)[C@H](Cc4ccccc4)N3C2=O)C[C@@H]2c3cccc4[nH]cc(c34)C[C@H]21.CS(=O)(=O)O` [DIHYDROERGOTAMINE MESYLATE] the “Population Apoptotic (%)” value [1] was 38% and 46%, the “Population Fragmented Nuclei (%)” value [1] was 6% and 3% and the “Population Healthy Nuclei (%)” value [1] was 84% and 81%. For the same molecule, the “Population Hoechst High Intensity Objects (%)” value [1] was 5%, the “Population Membrane Permeable-Phenotype (%)” value [1] was 0% and the “Population Mitochondria Different-Phenotype (%)” value [1] was 41% and 65%. For the same molecule, the “Population Mitotic Cells (%)” value [1] was 61% and 53%, the “Population Normal (%)” value [1] was 94% and the “Population Pyknosed Nuclei (%)” value [1] was 8% and 14%. The “Population Tubulin-Different-Phenotype (%)” value [1] was 26% and 17%, the “Total Cell Count” value [1] was 418 and 285 and the “Population Apoptotic (%)” value [2] was 31% and 53%. The “Population Fragmented Nuclei (%)” value [2] was 7% and 5%, the “Population Healthy Nuclei (%)” value [2] was 76% and 80% and the “Population Hoechst High Intensity Objects (%)” value [2] was 9% and 11%. For the same molecule, the “Population Membrane Permeable-Phenotype (%)” value [2] was 0%, the “Population Mitochondria Different-Phenotype (%)” value [2] was 48% and 61% and the “Population Mitotic Cells (%)” value [2] was 68% and 46%. For the same molecule, the “Population Normal (%)” value [2] was 90% and 88%, the “Population Pyknosed Nuclei (%)” value [2] was 15% and 13% and the “Population Tubulin-Different-Phenotype (%)” value [2] was 29% and 23%. For the same molecule, the “Total Cell Count” value [2] was 403 and 435, the “Population Apoptotic (%)” value [3] was 28% and 51% and the “Population Fragmented Nuclei (%)” value [3] was 9% and 7%. For the same molecule, the “Population Healthy Nuclei (%)” value [3] was 80% and 84%, the “Population Hoechst High Intensity Objects (%)” value [3] was 4% and 3% and the “Population Membrane Permeable-Phenotype (%)” value [3] was 0%. For the same molecule, the “Population Mitochondria Different-Phenotype (%)” value [3] was 28% and 41%, the “Population Mitotic Cells (%)” value [3] was 71% and 48% and the “Population Normal (%)” value [3] was 95% and 96%. For the same molecule, the “Population Pyknosed Nuclei (%)” value [3] was 9% and 8%, the “Population Tubulin-Different-Phenotype (%)” value [3] was 20% and 12% and the “Total Cell Count” value [3] was 621 and 341. The “Population Apoptotic (%)” value [4] was 27% and 32%, the “Population Fragmented Nuclei (%)” value [4] was 10% and 9% and the “Population Healthy Nuclei (%)” value [4] was 76% and 84%. The “Population Hoechst High Intensity Objects (%)” value [4] was 5% and 6%, the “Population Membrane Permeable-Phenotype (%)” value [4] was 0% and the “Population Mitochondria Different-Phenotype (%)” value [4] was 33% and 39%. The “Population Mitotic Cells (%)” value [4] was 72% and 67%, the “Population Normal (%)” value [4] was 94% and 93% and the “Population Pyknosed Nuclei (%)” value [4] was 13% and 6%. For the same molecule, the “Population Tubulin-Different-Phenotype (%)” value [4] was 26% and 16%, the “Total Cell Count” value [4] was 480 and 567 and the “Population Apoptotic (%)” value [5] was 29% and 28%. For the same molecule, the “Population Fragmented Nuclei (%)” value [5] was 14% and 12%, the “Population Healthy Nuclei (%)” value [5] was 78% and 82% and the “Population Hoechst High Intensity Objects (%)” value [5] was 2%. For the same molecule, the “Population Membrane Permeable-Phenotype (%)” value [5] was 1% and 0%, the “Population Mitochondria Different-Phenotype (%)” value [5] was 17% and 23% and the “Population Mitotic Cells (%)” value [5] was 70% and 71%. The “Population Normal (%)” value [5] was 97%, the “Population Pyknosed Nuclei (%)” value [5] was 6% and 5% and the “Population Tubulin-Different-Phenotype (%)” value [5] was 11% and 9%. The “Total Cell Count” value [5] was 1011 and 524, the “Population Apoptotic (%)” value [6] was 22% and 31% and the “Population Fragmented Nuclei (%)” value [6] was 15%. The “Population Healthy Nuclei (%)” value [6] was 76% and 77%, the “Population Hoechst High Intensity Objects (%)” value [6] was 2% and 1% and the “Population Membrane Permeable-Phenotype (%)” value [6] was 0%. The “Population Mitochondria Different-Phenotype (%)” value [6] was 20% and 21%, the “Population Mitotic Cells (%)” value [6] was 77% and 68% and the “Population Normal (%)” value [6] was 97% and 98%. For the same molecule, the “Population Pyknosed Nuclei (%)” value [6] was 7% and 6%, the “Population Tubulin-Different-Phenotype (%)” value [6] was 12% and 11% and the “Total Cell Count” value [6] was 778 and 793.
